{
  "source": "ChEMBL document CHEMBL2417547",
  "about": "(J Med Chem, 2013)",
  "key": {"Cytochrome P450 2A6": {"target": "T1, Cytochrome P450 2A6 (Homo sapiens, UniProt P11509)", "T1 sequence (P11509 whole entry)": "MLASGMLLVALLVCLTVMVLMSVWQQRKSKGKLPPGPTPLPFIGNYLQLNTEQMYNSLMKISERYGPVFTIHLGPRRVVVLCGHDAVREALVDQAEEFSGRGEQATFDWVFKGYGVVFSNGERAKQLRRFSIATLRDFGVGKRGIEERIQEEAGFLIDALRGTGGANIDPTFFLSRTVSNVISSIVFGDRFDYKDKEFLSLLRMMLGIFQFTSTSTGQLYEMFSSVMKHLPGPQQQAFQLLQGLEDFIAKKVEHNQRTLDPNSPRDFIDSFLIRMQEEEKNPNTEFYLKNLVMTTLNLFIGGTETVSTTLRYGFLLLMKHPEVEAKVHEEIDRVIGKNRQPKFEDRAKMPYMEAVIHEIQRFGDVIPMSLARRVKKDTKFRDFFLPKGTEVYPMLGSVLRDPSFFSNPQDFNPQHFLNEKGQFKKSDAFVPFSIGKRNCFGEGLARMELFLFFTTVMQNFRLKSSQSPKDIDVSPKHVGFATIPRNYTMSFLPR", "test": "Inhibition of CYP2A6 (unknown origin) using coumarin as substrate", "format": "ADME", "summary_of_the_method": "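Commercial CYP2A6/coumarin inhibitor screening kit with coumarin as substrate at 3 μM, run per the kit instructions. IC50 determined.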"}, "[1]": {"target": "T2, Cytochrome P450 11B1, mitochondrial (Rattus norvegicus, UniProt P15393)", "T2 sequence (P15393 whole entry)": "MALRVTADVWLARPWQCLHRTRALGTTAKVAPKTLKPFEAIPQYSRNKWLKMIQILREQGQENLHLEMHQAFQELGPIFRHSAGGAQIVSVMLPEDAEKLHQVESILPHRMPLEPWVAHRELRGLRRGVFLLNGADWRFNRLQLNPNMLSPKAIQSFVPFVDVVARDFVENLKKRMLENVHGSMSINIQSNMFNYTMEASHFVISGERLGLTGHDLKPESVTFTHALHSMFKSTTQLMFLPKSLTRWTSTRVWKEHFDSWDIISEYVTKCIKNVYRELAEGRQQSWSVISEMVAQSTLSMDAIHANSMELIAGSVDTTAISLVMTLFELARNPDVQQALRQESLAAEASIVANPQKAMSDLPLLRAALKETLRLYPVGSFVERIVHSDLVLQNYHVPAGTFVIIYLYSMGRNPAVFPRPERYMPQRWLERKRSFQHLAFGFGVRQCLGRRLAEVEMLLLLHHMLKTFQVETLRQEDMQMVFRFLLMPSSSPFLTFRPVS", "test": "Inhibition of rat CYP11B1 expressed in hamster V79MZh cells using [1,2-3H]-11-deoxycorticosterone as substrate", "format": "cell-based", "summary_of_the_method": "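V79MZh cells expressing rat CYP11B1 were incubated with [1,2-3H]-11-deoxycorticosterone (100 nM) and inhibitor at varying concentrations. IC50 is the mean of more than three repeats.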"}, "Cytochrome P450 3A4": {"target": "Cytochrome P450 3A4 (Homo sapiens, UniProt P08684)", "sequence (P08684 whole entry)": "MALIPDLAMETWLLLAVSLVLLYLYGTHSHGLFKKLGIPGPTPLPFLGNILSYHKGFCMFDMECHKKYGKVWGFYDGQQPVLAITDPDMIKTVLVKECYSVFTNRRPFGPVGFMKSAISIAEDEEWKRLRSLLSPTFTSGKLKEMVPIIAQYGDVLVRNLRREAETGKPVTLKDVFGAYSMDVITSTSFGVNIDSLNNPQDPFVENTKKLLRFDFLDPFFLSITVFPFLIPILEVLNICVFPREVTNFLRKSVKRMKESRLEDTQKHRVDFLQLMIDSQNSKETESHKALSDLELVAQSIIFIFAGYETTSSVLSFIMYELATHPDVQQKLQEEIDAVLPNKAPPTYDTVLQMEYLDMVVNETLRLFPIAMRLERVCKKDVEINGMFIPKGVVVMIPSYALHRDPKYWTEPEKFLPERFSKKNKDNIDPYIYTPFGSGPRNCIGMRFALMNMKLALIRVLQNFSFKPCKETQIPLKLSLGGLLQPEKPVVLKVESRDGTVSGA", "test": "Inhibition of CYP3A4 (unknown origin) using 7-benzyloxy trifluoromethylcoumarin as substrate", "format": "ADME", "summary_of_the_method": "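Commercial CYP3A4/BFC inhibitor screening kit with 7-benzyloxy-trifluoromethylcoumarin as substrate at 50 μM, run per the kit instructions. IC50 determined.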"}, "[2]": {"test": "Cytotoxicity against HEK293 cells after 24 hrs", "format": "cell-based", "settings": "human, read-out: LC50", "summary_of_the_method": "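HEK 293 cells seeded at 2 × 10⁵ cells per well; compounds added 24 h after seeding at 1% final DMSO. Living cell mass determined after 24 h incubation; LC₅₀ calculated. Doxorubicin positive control, rifampicin negative control. Mean of more than three repeats.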"}, "[3]": {"test": "Half life in rat plasma at 1 uM by LC-MS/MS analysis", "format": "ADME, cell-free", "summary_of_the_method": "(§1)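 Compound at 1 μM in pooled heparinized plasma of the stated species, 37 °C, sampled at 0, 10, 30, 60 and 150 min. Proteins precipitated with 5 volumes of cold acetonitrile containing internal standard. Remaining compound quantified by LC-MS/MS to give half-life.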"}, "[4]": {"test": "Half life in human plasma at 1 uM by LC-MS/MS analysis", "format": "ADME, cell-free", "summary_of_the_method": "as §1"}, "[5]": {"target": "T3, Cytochrome P450 11B1, mitochondrial (Homo sapiens, UniProt P15538)", "T3 sequence (P15538 whole entry)": "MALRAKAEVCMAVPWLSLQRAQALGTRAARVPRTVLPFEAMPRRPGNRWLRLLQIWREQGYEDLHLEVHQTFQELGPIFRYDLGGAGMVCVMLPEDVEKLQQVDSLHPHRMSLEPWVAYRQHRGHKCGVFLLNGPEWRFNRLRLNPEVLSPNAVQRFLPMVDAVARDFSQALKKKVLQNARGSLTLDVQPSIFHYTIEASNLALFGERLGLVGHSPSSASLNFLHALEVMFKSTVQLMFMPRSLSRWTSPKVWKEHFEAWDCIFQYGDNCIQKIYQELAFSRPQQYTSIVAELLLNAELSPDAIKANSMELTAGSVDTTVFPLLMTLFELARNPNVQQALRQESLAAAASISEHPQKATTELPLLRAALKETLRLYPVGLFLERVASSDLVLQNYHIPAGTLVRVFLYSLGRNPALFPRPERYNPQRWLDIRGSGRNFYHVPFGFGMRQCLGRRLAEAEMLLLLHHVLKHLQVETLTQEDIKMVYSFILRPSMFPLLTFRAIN", "test": "Inhibition of human CYP11B1 expressed in hamster V79MZh cells using [1,2-3H]-11-deoxycorticosterone as substrate", "format": "cell-based", "summary_of_the_method": "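V79MZh hamster fibroblasts expressing human CYP11B1 or CYP11B2 were incubated with [1,2-3H]-11-deoxycorticosterone (100 nM) plus inhibitor at a range of concentrations. The selectivity factor is IC50(CYP11B2)/IC50(CYP11B1).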"}},
  "data": [
    {"smiles": "Cc1cncc(Cc2ccc(-c3ccccc3)nc2)c1", "values": [
      {"measurement": "IC50", "setting": "Cytochrome P450 2A6", "result": 106000, "unit": "nM"},
      {"measurement": "IC50", "setting": "[1]", "result": 2440, "unit": "nM"},
      {"measurement": "IC50", "setting": "Cytochrome P450 3A4", "result": 1100, "unit": "nM"},
      {"measurement": "CC50 at 24 h", "setting": "[2]", "result": 61400, "unit": "nM"},
      {"measurement": "half-life at 1 µM", "setting": "[3]", "result": "> 2.5", "unit": "h"},
      {"measurement": "half-life at 1 µM", "setting": "[4]", "result": "> 2.5", "unit": "h"},
      {"measurement": "IC50", "setting": "[5]", "result": 2, "unit": "nM"}
    ]}
  ]
}
